Assays:
Estrogen receptor [1] = target: T1, Estrogen receptor (Homo sapiens, UniProt P03372); test: Agonist activity at ERalpha in estrogen-sensitive human T47D cells assessed as cell proliferation at 0.1 uM after 7 days by MTS assay; format: cell-based; conditions: 168 h
T1 sequence (P03372 whole entry): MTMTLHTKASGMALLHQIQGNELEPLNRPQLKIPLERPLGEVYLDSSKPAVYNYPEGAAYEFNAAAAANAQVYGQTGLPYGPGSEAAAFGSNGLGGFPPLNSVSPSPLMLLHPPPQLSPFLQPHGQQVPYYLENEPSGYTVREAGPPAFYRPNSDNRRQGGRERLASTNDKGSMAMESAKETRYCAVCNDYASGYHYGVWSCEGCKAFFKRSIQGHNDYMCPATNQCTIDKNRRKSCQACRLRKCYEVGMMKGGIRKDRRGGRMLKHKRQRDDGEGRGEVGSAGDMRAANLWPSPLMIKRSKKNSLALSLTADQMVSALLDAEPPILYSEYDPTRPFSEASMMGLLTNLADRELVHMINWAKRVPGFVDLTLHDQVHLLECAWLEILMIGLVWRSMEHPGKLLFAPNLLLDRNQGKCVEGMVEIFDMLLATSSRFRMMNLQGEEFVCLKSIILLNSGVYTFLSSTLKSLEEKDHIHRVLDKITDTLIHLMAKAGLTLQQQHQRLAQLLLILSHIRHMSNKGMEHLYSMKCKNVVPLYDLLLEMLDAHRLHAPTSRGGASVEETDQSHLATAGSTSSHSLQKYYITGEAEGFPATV
Method in brief: (§1)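 Seeded 3000 cells/well, 48 h attachment. Compounds diluted from DMSO (final ≤0.1%) in medium, renewed every 2 days for 7 days. Proliferation read by MTS, 4 h at 37 °C, absorbance 490 nm. Control (medium + DMSO) set to 100%. Mean ± SD of triplicates.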

Estrogen receptor [2] = target: T1, Estrogen receptor; test: Agonist activity at ERalpha in estrogen-sensitive human T47D cells assessed as cell proliferation at 0.01 uM after 7 days by MTS assay; format: cell-based; conditions: 168 h; method in brief: as §1
Estrogen receptor [3] = target: T1, Estrogen receptor; test: Agonist activity at ERalpha in estrogen-sensitive human T47D cells assessed as cell proliferation at 1 uM after 7 days by MTS assay; format: cell-based; conditions: 168 h; method in brief: as §1
[4] = Cytotoxicity against estrogen-sensitive human T47D cells assessed as reduction in cell proliferation at 0.01 to 1 uM after 7 days by MTS assay; format: toxicity, cell-based; conditions: 168 h; method in brief: as §1
[5] = Cytotoxicity against estrogen-sensitive human T47D cells assessed as reduction in cell proliferation at 5 uM after 7 days by MTS assay; format: toxicity, cell-based; conditions: 168 h; method in brief: as §1
[6] = Cytotoxicity against human Saos2 cells assessed as reduction in cell proliferation at 5 to 10 uM after 7 days by MTS assay; format: toxicity, cell-based; conditions: saos-2, 168 h
Method in brief: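 Saos-2 cells in phenol-red-free McCoy's 5A with 10% charcoal-stripped FBS. Seeded 3000 cells/well, treated after 24 h with compounds from 1 nM to 10 µM (DMSO ≤0.1% final), renewed every 2 days for 7 days. MTS 2 h at 37 °C, absorbance 490 nm. Control (medium + DMSO) = 100%. Mean ± SD of triplicates.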

[7] = target: T2, Estrogen receptor (Homo sapiens) (UniProt P03372); test: Antiestrogenic activity at ERalpha in estrogen-sensitive human T47D cells assessed as blockage of E2 stimulated cell proliferation at 5 uM after 7 days in presence of E2 by MTS assay; format: cell-based
T2 sequence (whole entry): T1 sequence (P03372 whole entry)
Method in brief: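 Estrogen-deprived T-47D cells (RPMI, insulin 50 ng/mL, 5% charcoal-stripped FBS) seeded at 3000 cells/well, attached 48 h. Then treated 7 days with compound plus E2 (0.1 nM), medium renewed every 2 days. DMSO final ≤0.1%. MTS added 4 h, A490. Control (medium + DMSO) = 100%. Mean ± SD of triplicates.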

Steryl-sulfatase = target: T3, Steryl-sulfatase (Homo sapiens, UniProt P08842); test: Inhibition of steroid sulfatase (unknown origin) expressed in HEK293 cells assessed as reduction in transformation of [3H]-E1S to E1 after 2 hrs by liquid scintillation counting; format: cell-based
T3 sequence (P08842 whole entry): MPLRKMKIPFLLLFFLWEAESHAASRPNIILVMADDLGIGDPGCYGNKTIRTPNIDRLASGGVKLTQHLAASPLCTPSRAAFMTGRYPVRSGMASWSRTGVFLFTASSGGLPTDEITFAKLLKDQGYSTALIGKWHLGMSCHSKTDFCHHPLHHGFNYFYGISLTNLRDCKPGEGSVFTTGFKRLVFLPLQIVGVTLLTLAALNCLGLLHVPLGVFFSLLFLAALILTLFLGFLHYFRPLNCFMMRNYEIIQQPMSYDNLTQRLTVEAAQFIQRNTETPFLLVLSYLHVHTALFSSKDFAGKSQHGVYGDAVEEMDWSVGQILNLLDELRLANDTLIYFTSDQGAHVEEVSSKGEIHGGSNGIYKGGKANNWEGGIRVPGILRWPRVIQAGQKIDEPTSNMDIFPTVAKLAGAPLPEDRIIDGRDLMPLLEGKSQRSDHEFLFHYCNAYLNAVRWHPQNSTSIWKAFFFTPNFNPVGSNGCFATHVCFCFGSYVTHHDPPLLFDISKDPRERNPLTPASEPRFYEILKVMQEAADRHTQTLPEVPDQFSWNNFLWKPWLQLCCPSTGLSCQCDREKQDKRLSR
Method in brief: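 Homogenate of STS-overexpressing HEK-293 cells (lysed by 5 freeze (−80 °C)/thaw (4 °C) cycles) incubated 2 h at 37 °C with inhibitors 0.01–1 µM and [3H]-E1S 9 nM adjusted to 1 µM with E1S, in Tris-acetate pH 7.4 with 5 mM EDTA, 10% glycerol. Xylene extraction separated E1 from E1S; scintillation counting; % inhibition vs no-inhibitor control; IC50 from curve; triplicates, mean ± SD.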

Activity [7] [%]	Compound	Activity (Estrogen receptor [1]) [%]	Activity (Estrogen receptor [2]) [%]	Activity (Estrogen receptor [3]) [%]	Activity [4]	Activity [5]	Activity [6]	IC50 (Steryl-sulfatase) [nM]
	O=C(c1ccc(CN(Cc2ccc(O)cc2)Cc2ccco2)cc1)N1CCc2ccc(O)cc2C1	138	108.2	200.3				
	O=C(c1ccc(CN(Cc2ccc(OCCCN3CCCCC3)cc2)Cc2ccco2)cc1)N1CCc2ccc(O)cc2C1	119.7	95.6	133.7				
	O=C(c1ccc(CN(CCCn2ccnc2)Cc2ccccn2)cc1)N1CCc2ccc(O)cc2C1	112.9	102.8	39.2				
	O=C(c1ccc(CN(Cc2ccc(Br)cc2)Cc2ccco2)cc1)N1CCc2ccc(O)cc2C1	109.4	106.3	59.2				
	COc1ccc(CN(Cc2ccc(C(=O)N3CCc4ccc(O)cc4C3)cc2)Cc2ccccn2)cc1	104.6	105.6	100.9	Non-Toxic	Toxic		
	Cc1ccc(CN(Cc2ccc(C(=O)N3CCc4ccc(O)cc4C3)cc2)Cc2ccccn2)s1	105.4	100.6	78.9				
	O=C(c1ccc(CN(Cc2ccccn2)Cc2ccccc2OCCCN2CCCCC2)cc1)N1CCc2ccc(O)cc2C1	99.8	102.8	37.1				
	O=C(c1ccc(CN(Cc2ccc(OCCCN3CCCCC3)cc2)Cc2ccccn2)cc1)N1CCc2ccc(O)cc2C1	104.5	105.9	60.7				
	O=C(c1ccc(OCCN2CCCCC2)cc1)c1c(-c2ccc(O)cc2)sc2cc(O)ccc12 [RALOXIFENE]					Toxic	Toxic	
	O=C(c1ccc(CN(Cc2ccccn2)Cc2ccco2)cc1)N1CCc2ccc(O)cc2C1	103.2	104.1	103.5	Non-Toxic			
	O=C(c1ccc(CN(CCN2CCOCC2)Cc2ccco2)cc1)N1CCc2ccc(O)cc2C1	105.9	108.2	118.8				
	NS(=O)(=O)Oc1ccc2c(c1)CN(C(=O)c1ccc(CN(Cc3ccccn3)Cc3ccco3)cc1)CC2					Toxic		
84	Cc1ccc(CN(Cc2ccc(C(=O)N3CCc4ccc(O)cc4C3)cc2)Cc2ccco2)s1	103.2	97.1	96.8	Non-Toxic		Toxic	
	O=C(c1ccc(CN(Cc2ccco2)Cc2ccccc2OCCCN2CCCCC2)cc1)N1CCc2ccc(O)cc2C1	105.9	96.8	0				
	O=C(c1ccc(CN(CCCn2ccnc2)Cc2ccco2)cc1)N1CCc2ccc(O)cc2C1	98.5	94.9	114.6				
	Cc1ccc(CN(Cc2ccc(C(=O)N3CCc4ccc(OS(N)(=O)=O)cc4C3)cc2)Cc2ccco2)s1					Toxic	Toxic	8.9
	COc1ccc(CN(Cc2ccc(C(=O)N3CCc4ccc(OS(N)(=O)=O)cc4C3)cc2)Cc2ccccn2)cc1					Toxic		
	COc1cc2c(cc1OS(N)(=O)=O)CC[C@@H]1[C@@H]2CC[C@@]2(C)[C@H]1CC[C@@]2(O)Cc1ccccc1							0.05
